Our source for the MIC values is ChEMBL document CHEMBL3259614, “Design, synthesis, and structure-activity relationship studies of novel fused heterocycles-linked triazoles with good activity and water solubility” (J Med Chem, 2014).

Molecules are shown by their SMILES. Values after ≈ are worked out from the molar mass of the structure shown.

The first test relates to Candida albicans. Nature of the test: Antimicrobial activity against Candida albicans SC5314 after 24 hrs by serial dilution method. To be noted: SC5314, 24 h. The format is functional. The method in brief:
(§1)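 Broth serial dilution MIC in 96-well plates following NCCLS/CLSI methods. Compounds were dissolved in DMSO and serially diluted in growth medium, with incubation at 35 °C. […] C. parapsilosis 22019 served as the quality-control strain in each assay.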
On to `C[C@@H](N1CCn2nc(-c3ccc(C#N)cc3)nc2C1)[C@](O)(Cn1cncn1)c1ccc(F)cc1F`, for which it took 0.125 µg/mL (≈ 0.262 µM) to inhibit growth (MIC).

Take `Cc1cccc(-c2nc3n(n2)CCN([C@H](C)[C@](O)(Cn2cncn2)c2ccc(F)cc2F)C3)c1`: the lowest concentration to inhibit growth (MIC) was 0.0625 µg/mL (≈ 0.134 µM).

On to `C[C@@H](N1CCn2nc(-c3ccc(Br)cc3)nc2C1)[C@](O)(Cn1cncn1)c1ccc(F)cc1F`, for which the MIC – broadly, the smallest concentration in the dilution series that meets the test's criterion for growth inhibition – amounted to 0.25 µg/mL (≈ 0.471 µM).

`C[C@@H](N1CCn2nc(-c3ccc(F)cc3)nc2C1)[C@](O)(Cn1cncn1)c1ccc(F)cc1F` displayed an MIC of 0.25 µg/mL (≈ 0.533 µM).

For the compound `C[C@@H](N1CCn2nc(-c3ccc(Cl)cc3)nc2C1)[C@](O)(Cn1cncn1)c1ccc(F)cc1F`, the MIC was 0.25 µg/mL (≈ 0.514 µM).

With `C[C@@H](N1CCn2nc(-c3cccc(Cl)c3)nc2C1)[C@](O)(Cn1cncn1)c1ccc(F)cc1F`, the MIC was found to be 0.25 µg/mL (≈ 0.514 µM).

Consider `C[C@@H](N1CCn2nc(-c3cccc(Br)c3)nc2C1)[C@](O)(Cn1cncn1)c1ccc(F)cc1F`, for which inhibition of growth (MIC) required 0.25 µg/mL (≈ 0.471 µM).

`C[C@@H](N1CCn2nc(-c3cccc(C(F)(F)F)c3)nc2C1)[C@](O)(Cn1cncn1)c1ccc(F)cc1F` displayed an MIC of 0.5 µg/mL (≈ 0.963 µM).

For a further test, the system named is Candida albicans. Briefly: Antimicrobial activity against Candida albicans Y0109 after 24 hrs by serial dilution method. In kind it is functional. To be noted: Y0109, 24 h. In a few lines: as §1
`C[C@@H](N1CCn2nc(-c3ccc(C#N)cc3)nc2C1)[C@](O)(Cn1cncn1)c1ccc(F)cc1F` registered an MIC of 0.125 µg/mL (≈ 0.262 µM).

The compound `Cc1cccc(-c2nc3n(n2)CCN([C@H](C)[C@](O)(Cn2cncn2)c2ccc(F)cc2F)C3)c1` displayed an MIC of 0.125 µg/mL (≈ 0.269 µM).

On to `C[C@@H](N1CCn2nc(-c3ccc(Br)cc3)nc2C1)[C@](O)(Cn1cncn1)c1ccc(F)cc1F`, for which the lowest concentration to inhibit growth (MIC) was 0.125 µg/mL (≈ 0.236 µM).

Turning to `C[C@@H](N1CCn2nc(-c3ccc(F)cc3)nc2C1)[C@](O)(Cn1cncn1)c1ccc(F)cc1F`, the MIC was 0.125 µg/mL (≈ 0.266 µM).

In the case of `C[C@@H](N1CCn2nc(-c3ccc(Cl)cc3)nc2C1)[C@](O)(Cn1cncn1)c1ccc(F)cc1F`, the MIC worked out at 0.125 µg/mL (≈ 0.257 µM).

`C[C@@H](N1CCn2nc(-c3cccc(Cl)c3)nc2C1)[C@](O)(Cn1cncn1)c1ccc(F)cc1F` gave an MIC of 0.125 µg/mL (≈ 0.257 µM).

On to `C[C@@H](N1CCn2nc(-c3cccc(Br)c3)nc2C1)[C@](O)(Cn1cncn1)c1ccc(F)cc1F`, for which inhibition of growth (MIC) required 0.125 µg/mL (≈ 0.236 µM).

The compound `C[C@@H](N1CCn2nc(-c3cccc(C(F)(F)F)c3)nc2C1)[C@](O)(Cn1cncn1)c1ccc(F)cc1F` registered an MIC of 2 µg/mL (≈ 3.85 µM).

The test system of the next test is Candida parapsilosis. Briefly: Antimicrobial activity against Candida parapsilosis 22019 after 24 hrs by serial dilution method. In kind it is functional. To be noted: Lodderomyces parapsilosis, 22019, 24 h. In a few lines:
as §1
In turn, `C[C@@H](N1CCn2nc(-c3ccc(C#N)cc3)nc2C1)[C@](O)(Cn1cncn1)c1ccc(F)cc1F` had an MIC of 0.5 µg/mL (≈ 1.05 µM).

`Cc1cccc(-c2nc3n(n2)CCN([C@H](C)[C@](O)(Cn2cncn2)c2ccc(F)cc2F)C3)c1`: the MIC amounted to 0.25 µg/mL (≈ 0.537 µM).

In turn, `C[C@@H](N1CCn2nc(-c3ccc(Br)cc3)nc2C1)[C@](O)(Cn1cncn1)c1ccc(F)cc1F` yielded an MIC of 0.5 µg/mL (≈ 0.943 µM).

For the compound `C[C@@H](N1CCn2nc(-c3ccc(F)cc3)nc2C1)[C@](O)(Cn1cncn1)c1ccc(F)cc1F`, the minimal inhibitory concentration (MIC) was 0.125 µg/mL (≈ 0.266 µM).

`C[C@@H](N1CCn2nc(-c3ccc(Cl)cc3)nc2C1)[C@](O)(Cn1cncn1)c1ccc(F)cc1F` showed an MIC of 0.5 µg/mL (≈ 1.03 µM).

In turn, `C[C@@H](N1CCn2nc(-c3cccc(Cl)c3)nc2C1)[C@](O)(Cn1cncn1)c1ccc(F)cc1F` registered an MIC of 1 µg/mL (≈ 2.06 µM).

The compound `C[C@@H](N1CCn2nc(-c3cccc(Br)c3)nc2C1)[C@](O)(Cn1cncn1)c1ccc(F)cc1F` gave an MIC of 0.5 µg/mL (≈ 0.943 µM).

On to `C[C@@H](N1CCn2nc(-c3cccc(C(F)(F)F)c3)nc2C1)[C@](O)(Cn1cncn1)c1ccc(F)cc1F`, for which it took 0.5 µg/mL (≈ 0.963 µM) to inhibit growth (MIC).

The next test has as its system Cryptococcus neoformans. Briefly: Antimicrobial activity against Cryptococcus neoformans 32609 after 72 hrs by serial dilution method. In kind it is functional. The note with it: Cryptococcus neoformans, 32609, 72 h. In a few lines: as §1
Compound `C[C@@H](N1CCn2nc(-c3ccc(C#N)cc3)nc2C1)[C@](O)(Cn1cncn1)c1ccc(F)cc1F` showed an MIC of 0.125 µg/mL (≈ 0.262 µM).

As to `Cc1cccc(-c2nc3n(n2)CCN([C@H](C)[C@](O)(Cn2cncn2)c2ccc(F)cc2F)C3)c1`, the MIC was found to be 0.125 µg/mL (≈ 0.269 µM).

For `C[C@@H](N1CCn2nc(-c3ccc(Br)cc3)nc2C1)[C@](O)(Cn1cncn1)c1ccc(F)cc1F`, the MIC came out at 0.25 µg/mL (≈ 0.471 µM).

For the compound `C[C@@H](N1CCn2nc(-c3ccc(F)cc3)nc2C1)[C@](O)(Cn1cncn1)c1ccc(F)cc1F`, the MIC was 0.125 µg/mL (≈ 0.266 µM).

Regarding `C[C@@H](N1CCn2nc(-c3ccc(Cl)cc3)nc2C1)[C@](O)(Cn1cncn1)c1ccc(F)cc1F`, the MIC was 0.125 µg/mL (≈ 0.257 µM).

`C[C@@H](N1CCn2nc(-c3cccc(Cl)c3)nc2C1)[C@](O)(Cn1cncn1)c1ccc(F)cc1F` registered an MIC of 2 µg/mL (≈ 4.12 µM). This MIC lies about 16-fold higher than the previous one.

The compound `C[C@@H](N1CCn2nc(-c3cccc(Br)c3)nc2C1)[C@](O)(Cn1cncn1)c1ccc(F)cc1F` showed an MIC of 1 µg/mL (≈ 1.89 µM).

`C[C@@H](N1CCn2nc(-c3cccc(C(F)(F)F)c3)nc2C1)[C@](O)(Cn1cncn1)c1ccc(F)cc1F` had an MIC of 2 µg/mL (≈ 3.85 µM).

A further test concerns Nakaseomyces glabratus. Briefly: Antimicrobial activity against Candida glabrata 537 after 24 hrs by serial dilution method. The note with it: Nakaseomyces glabratus, 537, 24 h. The format is functional. In a few lines: as §1
As to `C[C@@H](N1CCn2nc(-c3ccc(C#N)cc3)nc2C1)[C@](O)(Cn1cncn1)c1ccc(F)cc1F`, the lowest concentration to inhibit growth (MIC) was 0.125 µg/mL (≈ 0.262 µM).

On to `Cc1cccc(-c2nc3n(n2)CCN([C@H](C)[C@](O)(Cn2cncn2)c2ccc(F)cc2F)C3)c1`, for which it took 0.125 µg/mL (≈ 0.269 µM) to inhibit growth (MIC).

Turning to `C[C@@H](N1CCn2nc(-c3ccc(Br)cc3)nc2C1)[C@](O)(Cn1cncn1)c1ccc(F)cc1F`, inhibition of growth (MIC) required 0.5 µg/mL (≈ 0.943 µM).

Turning to `C[C@@H](N1CCn2nc(-c3ccc(F)cc3)nc2C1)[C@](O)(Cn1cncn1)c1ccc(F)cc1F`, the MIC was 0.125 µg/mL (≈ 0.266 µM).

`C[C@@H](N1CCn2nc(-c3ccc(Cl)cc3)nc2C1)[C@](O)(Cn1cncn1)c1ccc(F)cc1F` gave an MIC of 0.5 µg/mL (≈ 1.03 µM).

Take `C[C@@H](N1CCn2nc(-c3cccc(Cl)c3)nc2C1)[C@](O)(Cn1cncn1)c1ccc(F)cc1F`: the MIC stood at 1 µg/mL (≈ 2.06 µM). Against the preceding compound, the MIC is about 2-fold higher.

`C[C@@H](N1CCn2nc(-c3cccc(Br)c3)nc2C1)[C@](O)(Cn1cncn1)c1ccc(F)cc1F` showed an MIC of 1 µg/mL (≈ 1.89 µM).

With `C[C@@H](N1CCn2nc(-c3cccc(C(F)(F)F)c3)nc2C1)[C@](O)(Cn1cncn1)c1ccc(F)cc1F`, inhibition of growth (MIC) required 0.25 µg/mL (≈ 0.481 µM).

The subject of the next test is Aspergillus fumigatus. Nature of the test: Antimicrobial activity against Aspergillus fumigatus 7544 after 48 hrs by serial dilution method. The format is functional. The note with it: Aspergillus fumigatus, 7544, 48 h. In a few lines:
as §1
`C[C@@H](N1CCn2nc(-c3ccc(C#N)cc3)nc2C1)[C@](O)(Cn1cncn1)c1ccc(F)cc1F` came in with an MIC of 64 µg/mL (≈ 134 µM).

On to `Cc1cccc(-c2nc3n(n2)CCN([C@H](C)[C@](O)(Cn2cncn2)c2ccc(F)cc2F)C3)c1`, for which it took 32 µg/mL (≈ 68.7 µM) to inhibit growth (MIC).

`C[C@@H](N1CCn2nc(-c3ccc(Br)cc3)nc2C1)[C@](O)(Cn1cncn1)c1ccc(F)cc1F`: the MIC was found to be 16 µg/mL (≈ 30.2 µM). This MIC lies about 2-fold lower than the previous one.

`C[C@@H](N1CCn2nc(-c3ccc(F)cc3)nc2C1)[C@](O)(Cn1cncn1)c1ccc(F)cc1F` registered an MIC of 32 µg/mL (≈ 68.2 µM).

`C[C@@H](N1CCn2nc(-c3ccc(Cl)cc3)nc2C1)[C@](O)(Cn1cncn1)c1ccc(F)cc1F` showed an MIC of 16 µg/mL (≈ 32.9 µM). This MIC is about 2-fold lower than that of the compound before.

As to `C[C@@H](N1CCn2nc(-c3cccc(Cl)c3)nc2C1)[C@](O)(Cn1cncn1)c1ccc(F)cc1F`, inhibition of growth (MIC) required 64 µg/mL (≈ 132 µM).

Take `C[C@@H](N1CCn2nc(-c3cccc(Br)c3)nc2C1)[C@](O)(Cn1cncn1)c1ccc(F)cc1F`: the MIC was 16 µg/mL (≈ 30.2 µM).

Take `C[C@@H](N1CCn2nc(-c3cccc(C(F)(F)F)c3)nc2C1)[C@](O)(Cn1cncn1)c1ccc(F)cc1F`: the MIC came to 16 µg/mL (≈ 30.8 µM).
